How the values were obtained:
[1] = molecular target: LAT1 (Homo sapiens, UniProt Q01650); assay: Inhibition of DOX or Asp-DOX uptake into S2-LAT1 cells by amino acids; assay type: cell-based; conditions: 100 μmol/L amino acid, 2 min; for Inhibition of the uptake of Asp-DOX by amino acids: 20 μmol/L Asp-DOX; for Inhibition of the uptake of DOX by amino acids: 20 μmol/L DOX
Procedure, shortened: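 S2-LAT1 cells incubated 2 min with 20 μmol/L test compound, with or without 100 μmol/L Leu, Met, Phe, Asp, Glu or Gly. Uptake stopped by three cold DPBS washes. Internalised drug extracted with methanol and quantified by HPLC.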

[2] = system: H1299 (human non-small cell lung carcinoma cell line); assay: MTT cytotoxicity, H1299; assay type: cell-based; conditions: 48 h
Procedure, shortened: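 Cells maintained in DMEM or RPMI-1640 with 10% FBS, penicillin and streptomycin at 37°C, 5% CO2. Seeded at 2000–4000 cells/well and grown 48 h, then exposed to test compound at 10, 20 or 50 μg/mL for 48 h. MTT (5 mg/mL stock, 20 μL per 100 μL) added for 2 h; absorbance read at 492 nm. Six repeats; inhibition rate computed from mean values.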

[3] = system: H1299 tumors; assay: Biodistribution in H1299 tumor-bearing mice; assay type: in vivo; conditions: H1299 models; DOX versus Asp-DOX; 5 mg/kg i.v.; 1 h
[4] = Pharmacokinetics in healthy mice; assay type: in vivo
Procedure, shortened: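 Healthy mice dosed 5 mg/kg via tail vein. Retrobulbar blood taken at 0, 2, 5, 10, 15, 30 min, 1, 2 and 4 h, mixed with 0.5 mM EDTA-PBS and spun at 1750 g for 15 min. Supernatant extracted with methanol, dried under nitrogen, reconstituted in mobile phase and analysed by HPLC. AUC0−t by non-compartmental i.v. bolus model.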

[5] = system: H1299 (LAT1-negative); assay: Cellular uptake in vitro, H1299; assay type: cell-based, human; conditions: 2 h
Procedure, shortened: (§1)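 HepG2 or H1299 cells seeded at 1.5 × 10^5/well and grown 48 h. Then exposed to test compound at 0, 10, 20 or 50 μg/mL in serum-free medium for 2 h at 37°C, 5% CO2. Rinsed three times with cold DPBS and imaged by fluorescence (excitation 475 nm, 580 nm). Cells then extracted with methanol and sonicated 10 min; supernatant quantified by HPLC/MS.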

[6] = system: HepG2 (LAT1-positive); assay: Cellular uptake in vitro, HepG2; assay type: cell-based, human; conditions: 2 h
Procedure, shortened: as §1

[7] = system: H1299 tumors; assay: Therapy study, H1299 tumor model; assay type: in vivo, mice; conditions: 5 mg/kg i.v. twice a week
Procedure, shortened: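 Nude mice bearing s.c. HepG2 or H1299 xenografts, set up as in the biodistribution model, split into three groups once tumours reached 100 mm3. Groups given saline, doxorubicin or test compound at 5 mg/kg i.v. twice a week. Tumours measured twice weekly; volume = length × width²/2; volumes compared after 21 days of treatment.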

[8] = system: MDR1-overexpressing MDCK cells; assay: Bidirectional transport assay; assay type: in vitro ADME; conditions: 50 μg/mL
Procedure, shortened: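 MDCK-MDR1 cells grown in high-glucose DMEM with 10% FBS. Seeded at 2 × 10^5 cells per 1.12 cm2 on polycarbonate Transwell inserts (0.4-μm pores) and used after about 7 days. TEER checked first. After 20 min equilibration in HBSS with 25 mM HEPES, 50 μg/mL test compound was added to the apical or basolateral donor side at 37°C with 60 rpm shaking. Receiver sampled at 60 min for HPLC-fluorescence. PDR = Papp(B–A)/Papp(A–B); n = 3.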

[9] = system: HepG2 tumors; assay: Biodistribution in HepG2 tumor-bearing mice; assay type: in vivo; conditions: HepG2 models; DOX-treated versus Asp-DOX-treated mice; 5 mg/kg i.v.; 1 h
Procedure, shortened: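 Male nude mice ([…], 4 weeks, 18–22 g) implanted s.c. above the right femoral joint with 1.0 × 107 HepG2, HCT116 or H1299 cells in 0.1 mL PBS, 3–5 per line. On day 20, with tumours about 100 mm3, 5 mg/kg given i.v. Killed 1 h later; tissues frozen in liquid nitrogen. Homogenates extracted twice with methanol (1-naphthol internal standard) for HPLC/MS; reported as % injected dose/g tissue.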

Chain of LAT1 (Q01650 whole entry): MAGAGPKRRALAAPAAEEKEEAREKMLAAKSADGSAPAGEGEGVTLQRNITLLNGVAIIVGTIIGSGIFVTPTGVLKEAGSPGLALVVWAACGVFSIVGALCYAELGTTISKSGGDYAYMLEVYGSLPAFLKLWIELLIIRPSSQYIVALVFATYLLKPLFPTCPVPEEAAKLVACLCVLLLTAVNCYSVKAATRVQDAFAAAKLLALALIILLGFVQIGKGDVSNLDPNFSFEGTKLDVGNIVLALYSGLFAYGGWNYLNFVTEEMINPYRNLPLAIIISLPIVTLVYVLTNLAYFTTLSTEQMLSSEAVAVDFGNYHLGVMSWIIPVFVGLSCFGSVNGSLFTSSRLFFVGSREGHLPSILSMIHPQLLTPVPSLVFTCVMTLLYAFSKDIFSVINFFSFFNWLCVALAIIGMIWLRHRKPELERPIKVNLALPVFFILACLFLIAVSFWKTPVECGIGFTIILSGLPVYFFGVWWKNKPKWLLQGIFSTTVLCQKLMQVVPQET
Chain of LAT1 (P08195 102-630 partner): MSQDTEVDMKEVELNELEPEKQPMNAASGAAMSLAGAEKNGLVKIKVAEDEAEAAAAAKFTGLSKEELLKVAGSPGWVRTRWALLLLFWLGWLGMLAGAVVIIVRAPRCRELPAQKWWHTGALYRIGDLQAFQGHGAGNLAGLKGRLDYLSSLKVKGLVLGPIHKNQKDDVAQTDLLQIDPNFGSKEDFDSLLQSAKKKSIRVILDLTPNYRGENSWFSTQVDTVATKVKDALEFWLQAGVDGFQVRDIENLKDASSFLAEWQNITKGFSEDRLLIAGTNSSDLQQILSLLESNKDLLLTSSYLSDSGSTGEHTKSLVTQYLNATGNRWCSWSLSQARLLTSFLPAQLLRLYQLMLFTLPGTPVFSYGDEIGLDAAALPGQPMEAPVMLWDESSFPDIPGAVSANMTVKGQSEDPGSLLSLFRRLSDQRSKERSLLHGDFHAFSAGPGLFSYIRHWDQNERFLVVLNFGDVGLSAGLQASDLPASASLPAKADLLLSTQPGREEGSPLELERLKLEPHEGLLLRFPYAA

## C[C@H](N)C(=O)O [Ala]
[1]
  Inhibition of the uptake of Asp-DOX by amino acids: no inhibition
  Inhibition of the uptake of DOX by amino acids: neither 100 μmol/L Leu, Met, or Phe, nor 100 μmol/L Ala, Glu, or Gly inhibited

## COc1cccc2c1C(=O)c1c(O)c3c(c(O)c1C2=O)C[C@@](O)(C(=O)CO)C[C@@H]3O[C@H]1C[C@H](N)[C@H](O)[C@H](C)O1 [DOX, doxorubicin]
[2]
  IC50: 36.51 μg/ml μg/mL
[3]
  Drug levels in tissues: higher than that of Asp-DOX in all tissues
[4]; 5 mg/kg i.v. (tail vein), blood
  t1/2: 15.12 min
[4]; 5 mg/kg i.v., 0-4 h
  AUC0−t: 158.894 µg·min/mL
[5]; dose 10 μg/mL
  Uptake: 0.20 ± 0.059 µg/mL
[5]; dose 20 μg/mL
  Uptake: 0.33 ± 0.019 µg/mL
[5]; dose 50 μg/mL
  Uptake: 0.69 ± 0.055 µg/mL
[6]; dose 10 μg/mL
  Uptake: 0.21 ± 0.030 µg/mL
[6]; dose 20 μg/mL
  Uptake: 0.44 ± 0.032 µg/mL
[6]; dose 50 μg/mL
  Uptake: 0.70 ± 0.079 µg/mL
[7]
  Antitumor effect: stronger than that of Asp-DOX and saline
[8]
  PDR (efflux rate, Papp(B–A):Papp(A–B)): 13.01 ± 1.425
[8]; apical to basolateral, 60 min
  Papp A–B: 0.53 ± 0.093 10^−6 cm/s
[8]; basolateral to apical, 60 min
  Papp B–A: 6.63 ± 0.328 10^−6 cm/s
[9]
  Drug levels in heart, liver, and lung: significantly higher

## N[C@@H](CCC(=O)O)C(=O)O [Glu]
[1]
  Inhibition of the uptake of Asp-DOX by amino acids: no inhibition
  Inhibition of the uptake of DOX by amino acids: neither 100 μmol/L Leu, Met, or Phe, nor 100 μmol/L Ala, Glu, or Gly inhibited

## NCC(=O)O [Gly]
[1]
  Inhibition of the uptake of Asp-DOX by amino acids: no inhibition
  Inhibition of the uptake of DOX by amino acids: neither 100 μmol/L Leu, Met, or Phe, nor 100 μmol/L Ala, Glu, or Gly inhibited

## CC(C)C[C@H](N)C(=O)O [Leu, leucine]
[1]
  Inhibition of the uptake of Asp-DOX by amino acids: strongly inhibited
  Inhibition of the uptake of DOX by amino acids: neither 100 μmol/L Leu, Met, or Phe, nor 100 μmol/L Ala, Glu, or Gly inhibited

## CSCC[C@H](N)C(=O)O [Met, methionine]
[1]
  Inhibition of the uptake of Asp-DOX by amino acids: strongly inhibited
  Inhibition of the uptake of DOX by amino acids: neither 100 μmol/L Leu, Met, or Phe, nor 100 μmol/L Ala, Glu, or Gly inhibited

## N[C@@H](Cc1ccccc1)C(=O)O [Phe, phenylalanine]
[1]
  Inhibition of the uptake of Asp-DOX by amino acids: strongly inhibited
  Inhibition of the uptake of DOX by amino acids: neither 100 μmol/L Leu, Met, or Phe, nor 100 μmol/L Ala, Glu, or Gly inhibited

Reference: publication PMC4471785 (Cancer Science, 2015)
